# Source: ChEMBL document CHEMBL2439960, “Pharmacokinetics, metabolism, and in vivo efficacy of the antimalarial natural product bromophycolide A” (ACS Med Chem Lett, 2013)
# Experiments:
# [1] = Apparent clearance in Swiss mouse at 50 mg/kg, ip after 1 to 24 hrs by LC-MS/MS analysis; assay type: ADME, organism-based; design: dose 50 mg/kg, route intraperitoneal; conditions: in vivo, read-out: CL(app)
# [2] = test system: Liver microsomes; assay: Metabolic stability in human liver microsomes assessed as formation of metabolite M5 at 10 uM by LC-MS analysis in presence of UDPGA; assay type: ADME, Microsome
# Procedure, shortened: (§1)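 Reaction products from S9 or microsomal incubations with NADPH analysed by LC-MS. Runs without UDPGA were checked for hydroxylated (m/z 677) and doubly hydroxylated (m/z 693) species. Runs with UDPGA were checked for a glucuronide (m/z 837).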
# [3] = Apparent volume of distribution in BALB/c mouse at 23 mg/kg, iv after 1 to 24 hrs by LC-MS/MS analysis; assay type: ADME, organism-based; design: dose 23 mg/kg, route intravenous; conditions: in vivo, read-out: Vd(app)
# Procedure, shortened: (§2)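 Healthy mice given one 23 mg/kg dose, IV or IP. Plasma concentrations plotted as mean ± SD, n=3. Kinetics fitted as a first-order elimination process.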
# [4] = Metabolic stability in human liver cytosolic subcellular fraction at 10 uM after 4 hrs by LC-MS analysis; assay type: ADME; conditions: cytosol
# [5] = test system: Liver microsomes; assay: Metabolic stability in human liver microsomes at 10 uM after 4 hrs by LC-MS analysis; assay type: ADME, Microsome
# Procedure, shortened: (§3)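 Initial incubations with the human liver S9 or microsomal fraction lasted 4 h.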
# [6] = test system: Liver; assay: Half life in human liver S9 fraction at 10 uM after 24 hrs by LC-MS analysis; assay type: ADME, subcellular; conditions: s9, 24 h
# Procedure, shortened: (§4)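 Compound incubated with human liver S9 or microsomal fractions for 24 h, extended from 4 h, with NADPH and with or without UDPGA. Loss of parent compound followed over time, sampled at 6 and 24 h. In vitro t1/2 and CLint calculated from the loss.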
# [7] = test system: Liver microsomes; assay: Metabolic stability in human liver microsomes assessed as formation of metabolite M3 at 10 uM by LC-MS analysis in presence of NADPH and absence of UDPGA; assay type: ADME, Microsome; procedure, shortened: as §1
# [8] = Cmax in BALB/c mouse at 23 mg/kg, ip after 1 to 24 hrs by LC-MS/MS analysis; assay type: ADME, organism-based; design: dose 23 mg/kg, route intraperitoneal; conditions: in vivo; procedure, shortened: as §2
# [9] = Half life in BALB/c mouse at 23 mg/kg, iv after 1 to 24 hrs by LC-MS/MS analysis; assay type: ADME, organism-based; design: dose 23 mg/kg, route intravenous; conditions: in vivo; procedure, shortened: as §2
# [10] = AUC in BALB/c mouse at 23 mg/kg, ip after 1 to 24 hrs by LC-MS/MS analysis; assay type: ADME, organism-based; design: dose 23 mg/kg, route intraperitoneal; conditions: plasma; procedure, shortened: as §2
# [11] = Metabolic stability in human liver microsomes assessed as compound remaining at 10 uM after 24 hrs by LC-MS analysis in presence of UDPGA; assay type: ADME, Microsome; conditions: read-out: Stability; procedure, shortened: as §4
# [12] = Metabolic stability in human liver S9 fraction assessed as formation of metabolite M3 at 10 uM by LC-MS analysis in presence of NADPH and absence of UDPGA; assay type: ADME, subcellular; conditions: s9, 10 µM; procedure, shortened: as §1
# [13] = test system: Liver microsomes; assay: Half life in human liver microsomes at 10 uM after 24 hrs by LC-MS analysis in presence of UDPGA; assay type: ADME, Microsome; procedure, shortened: as §4
# [14] = Drug metabolism in human liver S9 fraction at 10 uM after 24 hrs by LC-MS analysis; assay type: ADME, subcellular; conditions: read-out: Drug metabolism; procedure, shortened: as §4
# [15] = test system: Liver microsomes; assay: Metabolic stability in human liver microsomes assessed as formation of metabolite M4 at 10 uM by LC-MS analysis in presence of NADPH and absence of UDPGA; assay type: ADME, Microsome; procedure, shortened: as §1
# [16] = Metabolic stability in human liver S9 fraction assessed as formation of metabolite M1 at 10 uM by LC-MS analysis in presence of NADPH and absence of UDPGA; assay type: ADME, subcellular; conditions: s9, 10 µM; procedure, shortened: as §1
# [17] = AUC in BALB/c mouse at 23 mg/kg, iv after 1 to 24 hrs by LC-MS/MS analysis; assay type: ADME, organism-based; design: dose 23 mg/kg, route intravenous; conditions: plasma; procedure, shortened: as §2
# [18] = Drug metabolism in human liver microsomes at 10 uM after 24 hrs by LC-MS analysis in absence of UDPGA; assay type: ADME, Microsome; conditions: read-out: Drug metabolism; procedure, shortened: as §4
# [19] = Plasma clearance in BALB/c mouse at 23 mg/kg, iv after 1 to 24 hrs by LC-MS/MS analysis; assay type: ADME, organism-based; design: dose 23 mg/kg, route intravenous; procedure, shortened: as §2
# [20] = test system: Plasmodium falciparum; assay: Antiplasmodial activity against chloroquine-sensitive Plasmodium falciparum 3D7 infected in erythrocytes assessed as parasite growth inhibition after 72 hrs by SYBR green I staining-based fluorescence assay; assay type: functional, organism-based; conditions: 3D7, 72 h
# [21] = test system: Mus musculus; assay: Toxicity in Swiss Webster mouse at 5 to 10 mg/kg, ip qd administered on day 2 to 5; assay type: organism-based; design: dose 5-10 mg/kg, route intraperitoneal; conditions: in vivo
# [22] = test system: Plasmodium yoelii; assay: Antimalarial activity against Plasmodium yoelii infected in Swiss Webster mouse assessed as decrease in parasite load at 10 mg/kg, ip qd administered on day 2 to 5 by Hoechst 33342 staining-based FACS analysis relative to control; assay type: functional; design: scale not given: the % may be the effect or the level left; conditions: route intraperitoneal
# Procedure, shortened: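 Mice infected with Plasmodium yoelii, dosed once daily at 5 or 10 mg/kg. Vehicle-only injected mice served as controls. Parasitemia was measured by FACS, including 24 h after the first dose, after the second dose, and at the end of the four-day trial.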
# [23] = test system: Liver microsomes; assay: Metabolic stability in human liver microsomes assessed as formation of metabolite M2 at 10 uM by LC-MS analysis in presence of NADPH and absence of UDPGA; assay type: ADME, Microsome; procedure, shortened: as §1
# [24] = test system: Serum; assay: Metabolic stability in mouse serum at 150 uM after 24 hrs by HPLC analysis; assay type: ADME, cell-free
# Procedure, shortened: (§5)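 Compound incubated in mouse serum at 37 °C. Remaining compound measured at 24 h and 48 h.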
# [25] = test system: Plasmodium falciparum; assay: Antiplasmodial activity against chloroquine-resistant Plasmodium falciparum Dd2 infected in erythrocytes assessed as parasite growth inhibition after 72 hrs by SYBR green I staining-based fluorescence assay; assay type: functional, organism-based; conditions: Dd2, 72 h
# [26] = Half life in human liver S9 fraction at 10 uM after 24 hrs by LC-MS analysis in presence of UDPGA; assay type: ADME, subcellular; conditions: s9, 24 h; procedure, shortened: as §4
# [27] = Initial plasma concentration in BALB/c mouse at 23 mg/kg, iv after 1 to 24 hrs by LC-MS/MS analysis; assay type: ADME, organism-based; design: dose 23 mg/kg, route intravenous; procedure, shortened: as §2
# [28] = Elimination rate constant in BALB/c mouse at 23 mg/kg, iv after 1 to 24 hrs by LC-MS/MS analysis; assay type: ADME, organism-based; design: dose 23 mg/kg, route intravenous; conditions: in vivo; procedure, shortened: as §2
# [29] = Metabolic stability in human liver S9 fraction assessed as formation of metabolite M4 at 10 uM by LC-MS analysis in presence of NADPH and absence of UDPGA; assay type: ADME, subcellular; conditions: s9, 10 µM; procedure, shortened: as §1
# [30] = test system: Liver microsomes; assay: Half life in human liver microsomes at 10 uM after 24 hrs by LC-MS analysis in absence of UDPGA; assay type: ADME, Microsome; procedure, shortened: as §4
# [31] = Drug metabolism in human liver S9 fraction at 10 uM after 24 hrs by LC-MS analysis in presence of UDPGA; assay type: ADME, subcellular; conditions: s9, 24 h; procedure, shortened: as §4
# [32] = Metabolic stability in human Liver S9 fraction assessed as formation of metabolite M5 at 10 uM by LC-MS analysis in presence of UDPGA; assay type: ADME, subcellular; conditions: s9, 10 µM; procedure, shortened: as §1
# [33] = test system: Liver; assay: Metabolic stability in human liver S9 fraction at 10 uM after 4 hrs by LC-MS analysis; assay type: ADME, subcellular; conditions: s9, 4 h; procedure, shortened: as §3
# [34] = test system: Mus musculus; assay: Drug absorption rate constant in BALB/c mouse at 23 mg/kg, ip after 1 to 24 hrs by LC-MS/MS analysis; assay type: ADME, organism-based; design: dose 23 mg/kg, route intraperitoneal; conditions: in vivo; procedure, shortened: as §2
# [35] = Tmax in BALB/c mouse at 23 mg/kg, ip after 1 to 24 hrs by LC-MS/MS analysis; assay type: ADME, organism-based; design: dose 23 mg/kg, route intraperitoneal; conditions: in vivo; procedure, shortened: as §2
# [36] = Drug degradation in mouse serum at 150 uM after 48 hrs by HPLC analysis; assay type: ADME, cell-free; conditions: read-out: Drug degradation; procedure, shortened: as §5
# [37] = Metabolic stability in human liver S9 fraction at 10 uM after 24 hrs by LC-MS analysis in absence of S9 enzyme and NADPH; assay type: ADME, subcellular; conditions: s9, 24 h
# Procedure, shortened: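 Control incubations for the S9 metabolism assay run over 24 h, lacking either the enzyme or NADPH.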
# [38] = test system: Liver microsomes; assay: Metabolic stability in human liver microsomes assessed as formation of metabolite M1 at 10 uM by LC-MS analysis in presence of NADPH and absence of UDPGA; assay type: ADME, Microsome; procedure, shortened: as §1
# [39] = test system: Liver microsomes; assay: Intrinsic clearance in human liver microsomes at 10 uM after 24 hrs by LC-MS analysis in absence of UDPGA; assay type: ADME, Microsome; procedure, shortened: as §4
# [40] = Metabolic stability in human liver S9 fraction assessed as formation of metabolite M2 at 10 uM by LC-MS analysis in presence of NADPH and absence of UDPGA; assay type: ADME, subcellular; conditions: s9, 10 µM; procedure, shortened: as §1
# [41] = test system: Plasmodium berghei; assay: Antimalarial activity against Plasmodium berghei ANKA infected in NMRI mouse assessed as reduction of parasitemia at 10 mg/kg, po qd administered 3 days by flow cytometric analysis; assay type: functional; design: scale not given: the % may be the effect or the level left
# [42] = test system: Plasmodium falciparum; assay: Antiplasmodial activity against ring stage of chloroquine-sensitive Plasmodium falciparum MRC-02 infected in human erythrocytes assessed as parasite growth inhibition after 24 hrs by Giemsa staining method; assay type: functional, organism-based; conditions: MRC-02, 24 h
# [43] = test system: Plasmodium falciparum; assay: Antiplasmodial activity against chloroquine-sensitive Plasmodium falciparum MRC-02 assessed as suppression of parasitemia at 50 mg/kg, po by in vivo model study; assay type: functional
smiles,measurement,setting,value
CCN(CC)CCCC(C)Nc1ccnc2cc(Cl)ccc12 (centres undefined) [CHLOROQUINE],CL/F,[1],17 mL/min/kg
CC1=C2Cc3cc(ccc3O)C(=O)O[C@H](C(C)(C)Br)CC[C@](C)(O)[C@H](Br)CC[C@]2(C)[C@@H](Br)CC1,Stability,[2],Unstable
same,Vd,[3],0.95 L/kg
same,Stability,[4],Stable
same,Stability,[5],Stable
same,t1/2,[6],20 h
same,Stability,[7],Unstable
same,Cmax,[8],5800 ng/mL
same,half-life,[9],0.75 h
same,AUC,[10],20000 ng·h/mL
same,"remaining at 24 h, 10 µM",[11],15.3%
same,Stability,[12],Unstable
same,t1/2,[13],6.6 h
same,"metabolised at 24 h, 10 µM",[14],55%
same,Stability,[15],Unstable
same,Stability,[16],Unstable
same,AUC,[17],26000 ng·h/mL
same,"metabolised at 24 h, 10 µM",[18],61%
same,clearance,[19],16 mL/min/kg
same,IC50,[20],499 nM
same,Activity,[21],Non-toxic
same,Activity,[22],47%
same,Stability,[23],Unstable
same,Stability,[24],Stable
same,IC50,[25],377 nM
same,t1/2,[26],9.5 h
same,C0,[27],24000 ng/mL
same,k el,[28],0.000258 s⁻¹
same,Stability,[29],Unstable
same,t1/2,[30],14 h
same,Drug metabolism,[31],21%
same,Stability,[32],Unstable
same,Stability,[33],Stable
same,ka,[34],0.24 h⁻¹
same,Tmax,[35],1.5 h
same,"metabolised at 48 h, 150 µM",[36],27%
same,Stability,[37],Stable
same,Stability,[38],Unstable
same,CLint,[39],0.72 mL/min/kg
same,Stability,[40],Unstable
CC(=O)Oc1ccc2cc1CC1=C(C)CC[C@H](Br)[C@@]1(C)CC[C@@H](Br)[C@@](C)(O)CC[C@@H](C(C)(C)Br)OC2=O,IC50,[20],241 nM
C[C@H]1Cc2c([nH]c3cc(Cl)c(F)cc23)[C@@]2(N1)C(=O)Nc1ccc(Cl)cc12 [CIPARGAMIN],Activity,[41],99%
CC(=O)OC[C@@H]1CC[C@]2(C)C(C)=CC(=O)C[C@H]2[C@]1(C)CCC1=CCOC1=O,IC50,[42],8800 nM
same,Activity,[43],45%
